High-throughput results (PubChem BioAssay)
Only some compounds are listed: those with a hit (about 3.9% of all), similar ones and a draw of the others.
Rad51 HR inh: blocks human Rad51 in homologous recombination | Q06609 | hRad51 DNA strand exchange, fluorescence dequenching | inhibition, % at 10 µM | 200,000 tested, 0.085% active;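 active = inhibition above 40% at the single screening dose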;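 note: 0% = DMSO control wells and 100% = blanks with heterologous ssDNA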
Target sequence (Q06609 whole entry, looked up): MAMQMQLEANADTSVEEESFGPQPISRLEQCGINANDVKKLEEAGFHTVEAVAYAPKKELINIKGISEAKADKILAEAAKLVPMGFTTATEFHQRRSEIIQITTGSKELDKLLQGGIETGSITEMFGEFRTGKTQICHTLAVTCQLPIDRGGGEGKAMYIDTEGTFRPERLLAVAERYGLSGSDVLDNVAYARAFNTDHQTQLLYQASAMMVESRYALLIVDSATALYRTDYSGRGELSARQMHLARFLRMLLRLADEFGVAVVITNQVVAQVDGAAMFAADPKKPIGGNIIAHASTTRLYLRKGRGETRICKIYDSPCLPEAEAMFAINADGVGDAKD
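Material: hRad51 filaments on single-stranded DNA; Reagent: Donor/quencher-labelled 47-bp dsDNA substrate; Compound: 10 µM final, single point; Schedule: 37 °C 15-min filament assembly, 30-min compound preincubation, 15-min exchange; Technique: FRET fluorescence, excitation 485 nm, emission 520 nm; Benchmarks: control wells and blank wells on each plate.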
STAT1 act: increases IFN-gamma driven STAT1 reporter signal; NIH 3T3 STAT1-luciferase reporter, luminescence; 100% = IFN-gamma alone, no compound; activation (% of control), % at 5.5 µM; 200,000 tested, 2.6% active; AID 932;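 active = activation above the screen-wide mean activation plus 3 SD, cut at about 130% in these data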;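 note: raw ratio to IFN-gamma control signal so 100% means no change and 0% no light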
APP 5'UTR act: activates APP 5'UTR luciferase reporter; SH-SY5Y APP 5'UTR luciferase reporter, luminescence; zero percent = DMSO vehicle wells; activation, % at 2 µM; 190,000 tested, 1% active; AID 1276;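 active = activation above a set limit, based on mean plus 3 SD of controls, cut at about 140% in these data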
FLuc inh counter: inhibits firefly luciferase, flagging false hits in luciferase inhibition screens. ATPLite firefly luciferase biochemical luminescence, 10 min. inhibition, % at 10 µM. 200,000 tested, 1.5% active. AID 1006;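 active = inhibition above about 50% when tested at 10 µM, limit read from the data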
FLuc stim CS: firefly luciferase counter-screen for stimulation assays | ATPlite luciferase biochemical, luminescence, 10 min; 0 = ATP-free wells, 1 = DMSO control | activation factor at 10 µM | 200,000 tested, under 10 active;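 active = luciferase activation factor, scaled between plate controls, of at least 2 with compound at 10 µM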
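System: Luciferase/luciferin detection reagent, cell-free biochemical luciferase assay | Medium: PBS buffer for ATP | Dosing: Test compounds dosed from 2 mM stocks in 100% DMSO | Timing: 10 min at ambient temperature | Signal: Luminescence measurement of luciferase light output | Evaluation: Luciferase activation, seen as luminescence increase over controls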
NF-kB neuron act: NF-kB expression increase, human neuronal cells; NF-kB reporter expression; stronger effect = higher value; fold change at 12.5 µM; 190,000 tested, 1.6% active; in the data active = fold change above about 3.3
* hit, by the source's call; / = no result given.

SMILES	Rad51 HR inh	STAT1 act	APP 5'UTR act	FLuc inh counter	FLuc stim CS	NF-kB neuron act
COc1ccc(-c2coc3cc(OC)cc(O)c3c2=O)cc1	/	143*	155*	18	0.8	5.5*
COc1cccc(-c2cc(C(=O)Nc3cccc(O)c3)no2)c1	3	100	106	83*	0.2	6.7*
CCn1nc(C)cc1C(=O)N1CCc2c([nH]c3ccccc23)C1c1cc(F)ccc1F (stereo not drawn)	/	137*	41	-2	1	2.1
O=C(Nc1ccc(Cl)cc1Cl)c1n[nH]c(Cn2cncn2)n1	-4	94	28	64*	0.4	1.2
Cc1nc(-c2ccc(C(=O)NCCO)cc2)cs1	15	107	20	24	0.8	1.3
Cc1c(/C(O)=C2/C(=O)C(=O)N(Cc3cccnc3)C2c2cccs2)cnn1-c1ccccc1 (stereo not drawn)	-1	141*	141*	2	1	0.5
c1ccc(-c2nc(-c3ccccn3)no2)cc1	-7	47	64	90*	0.1	1.8
NC(=O)C1CCN(c2nc(-c3ccc(Br)cc3)cs2)CC1	4	131*	54	-4	1	1.8
O=C(Nc1ccccc1C(=O)O)c1ccc2ccccc2n1	-14	100	23	56*	0.4	1.8
C/C(N)=C(/C#N)C(=O)COC(=O)c1cc(-c2ccc(Br)cc2)nc2ccccc12	-1	98	-7	6	0.9	3.6*
O=C(Nc1ccc2c(c1)OCO2)c1ccc2c(c1)OCO2	-7	132*	138*	83*	0.2	8*
CC(C)c1ccc(-c2cc(C(=O)N3N=C(C(F)F)CC3(O)C(F)F)c3ccccc3n2)cc1 (stereo not drawn)	4	113	41	65*	0.4	1
Cc1cc(C(=O)NCCC(c2ccccc2)c2ccccc2)c(C)o1	2	107	-4	-1	1	1.1
N#C[C@H]1C2OC2c2ccccc2N1C(=O)c1ccccc1 (stereo partly drawn)	0	/	/	/	/	/
c1ccc(-c2noc(-c3ccno3)n2)nc1	0	/	/	/	/	/
CCOCC(=O)Nc1c(C(=O)Nc2ccccc2OC)oc2ccccc12	0	106	9	-4	1	1.2
CCOC(=O)Cc1cnc(NC(=O)CSc2nc(N)cc(N)n2)s1	-3	99	38	-2	1	1
Cc1cc(/C=C2\SC(=S)N(C)C2=O)c(C)n1-c1cccc(O)c1	-66	/	/	/	/	/
CCCCC1=CC2=CC(=O)C(C)(OC(=O)c3cnc4ccccc4n3)C(=O)C2=CO1 (stereo not drawn)	-15	/	/	/	/	/
C/C(CC(=O)NC1CCCCC1)=N\NC(=O)c1ccccn1	-3	130*	156*	-2	1	1
Cc1cc(C)n(-c2nnc(NC(C)(C)C)nn2)n1	/	122	23	53*	0.5	2.4
CN(C)CCCN(C(=O)/C=C/c1cccs1)c1nc2c(F)cccc2s1	2	99	29	4	1	5.4*
Oc1ccc(F)cc1-c1cc(-c2ccc3c(c2)OCCO3)n[nH]1	-3	110	197*	26	0.7	11*
c1ccc(-c2ccc(-c3ccccn3)nn2)nc1	/	114	107	60*	0.4	2.2
CCOc1ccc(-c2cc(C(=O)OC)[nH]n2)cc1	3	142*	58	37	0.6	2.7
SMILES	Rad51 HR inh	STAT1 act	APP 5'UTR act	FLuc inh counter	FLuc stim CS	NF-kB neuron act
O=c1c2c3c(sc2ncn1/N=C/c1ccc([N+](=O)[O-])o1)CCCC3	7	96	-19	-1	1	4*
O=C(Cc1ccccc1[N+](=O)[O-])N1CCc2ccccc2C1	3	111	2	-1	1	1.7
CCOC(=O)c1sc(-c2ccccc2)nc1C	10	135*	41	9	0.9	1.4
COc1ccccc1CNC(=O)C1CC(c2ccccc2C(F)(F)F)=NO1 (stereo not drawn)	-2	/	/	/	/	/
CCOC(=O)C1(Cc2cccc(F)c2)CCN(C(=O)Cn2cnnn2)CC1	-22	/	/	/	/	/
O=c1n(Cc2ccccc2Cl)nc2n1-c1ccccc1SC2	4	/	/	/	/	/
Nc1nc(Nc2ccccc2)nc2ccccc12	0	105	155*	88*	0.1	5.5*
CCN1/C(=C/C(C)=C/c2sc3ccccc3[n+]2CC)Sc2ccccc21	81*	57	-67	42	0.6	0.11
O=C(N=Nc1c(O)[nH]c2ccccc12)c1ccc(CN2CCOCC2)cc1	/	108	-28	22	0.8	/
CN(C(=O)COc1ccc([N+](=O)[O-])cc1)C1CCS(=O)(=O)C1 (stereo not drawn)	/	99	21	-4	1	0.98
Cc1noc(C)c1CSc1nc2ccccc2[nH]1	-11	94	-3	-2	1	1
C=CCCCCCCCCC(=O)NNC1CC(=O)N(c2ccccc2)C1=O (stereo not drawn)	18	/	/	/	/	/
CC(C)C(=O)Nc1cc(C(F)(F)F)ccc1-n1ccnc1	4	91	5	-3	1	1.1
COc1ccccc1N1CCN(Cc2ccc(OC)c(OC)c2OC)CC1	-16	103	9	-5	1	1.1
CCOC(=O)N1CCN(C(=O)CSc2ccc(-c3ccc(OC)cc3)nn2)CC1	22	101	2	58*	0.4	0.99
CC1(C)CNC(=O)c2sc(NC(=O)c3ccccc3)nc2C1	2	126	34	20	0.8	2.1
COc1ccc(-c2csc(-c3cccnc3)n2)cc1C	1	150*	73	33	0.7	2.8
Cc1cc(C(=O)CSc2n[nH]c(N)n2)c(C)n1-c1ccccc1	/	115	73	59*	0.4	2.2
CC(c1ccco1)N(C(=O)COc1ccc(Cl)cc1)c1ccccn1 (stereo not drawn)	2	102	83	11	0.9	0.99
COc1ccc2[nH]c(=O)c(CN(C)C(=O)c3cccs3)cc2c1	8	/	/	/	/	/
COc1cc(C(=O)Nc2cccc(-c3cn4cccnc4n3)c2)cc(OC)c1OC	4	104	-10	9	0.9	0.5
COc1ccc(/C=C2\SC(=O)N(CCNC(=O)Cn3cnnn3)C2=O)cc1	6	138*	118	22	0.8	3.7*
C(=N\Nc1nc(-c2ccccc2)cs1)/c1cccnc1	-10	144*	48	10	0.9	2.3
O=C(Cc1ccc(Cl)cc1)NCCS(=O)c1ccc(Cl)cc1 (stereo not drawn)	130*	96	7	-5	1.1	1.1
Clc1ccc(-c2cn3cccnc3n2)cc1Cl	-9	121	36	3	1	1.7
SMILES	Rad51 HR inh	STAT1 act	APP 5'UTR act	FLuc inh counter	FLuc stim CS	NF-kB neuron act
O=c1c2ccccc2cnn1CCOc1ccccc1	/	60	99	83*	0.2	1.4
CC(C)=CCc1cc2c(=O)c3c(O)c4c(cc3oc2c(O)c1O)OC(C)C4(C)C (stereo not drawn)	-8	/	/	/	/	/
CN(C)c1ccc(/C=C2/NC(=O)NC2=O)cc1	/	99	11	73*	0.3	1.4
COc1cc2nc(CN(C)Cc3ccc(C(C)(C)C)cc3)[nH]c(=O)c2cc1OC	17	104	5	85*	0.2	1.1
Cc1ccc(-c2cc(C(=O)N3CCCC3)no2)cc1	-6	73	208*	85*	0.2	3.8*
NC(=O)C(=CNc1nc(-c2ccc(Cl)c(Cl)c2)cs1)C(N)=O	-7	/	/	/	/	/
